Assay results published in article PMC11740949 (Bioconjugate Chemistry, 2024).

Molecular target: T1, recombinant murine FAP (Mus musculus, UniProt P97321)
T1 sequence (P97321 1-761): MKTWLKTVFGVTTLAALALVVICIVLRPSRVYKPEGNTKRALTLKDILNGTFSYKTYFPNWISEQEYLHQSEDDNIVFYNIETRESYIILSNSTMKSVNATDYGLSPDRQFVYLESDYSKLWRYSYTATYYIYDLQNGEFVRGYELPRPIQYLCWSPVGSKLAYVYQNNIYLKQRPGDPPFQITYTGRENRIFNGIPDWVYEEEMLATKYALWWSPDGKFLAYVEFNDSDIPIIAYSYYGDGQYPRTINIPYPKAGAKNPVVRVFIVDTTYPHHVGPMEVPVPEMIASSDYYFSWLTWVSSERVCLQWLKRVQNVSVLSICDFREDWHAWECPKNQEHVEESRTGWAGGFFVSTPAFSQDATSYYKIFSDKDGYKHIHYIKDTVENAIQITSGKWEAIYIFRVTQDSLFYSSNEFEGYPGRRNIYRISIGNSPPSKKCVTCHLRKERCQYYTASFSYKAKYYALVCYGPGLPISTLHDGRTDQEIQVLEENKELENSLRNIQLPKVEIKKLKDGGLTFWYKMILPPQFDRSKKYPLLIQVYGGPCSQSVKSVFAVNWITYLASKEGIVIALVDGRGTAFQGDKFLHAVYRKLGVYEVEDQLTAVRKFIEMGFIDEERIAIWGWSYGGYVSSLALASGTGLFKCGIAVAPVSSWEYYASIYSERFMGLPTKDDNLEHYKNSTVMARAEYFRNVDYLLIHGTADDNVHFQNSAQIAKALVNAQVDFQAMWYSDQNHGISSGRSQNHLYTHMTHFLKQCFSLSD
Assay: FAP inhibition assay with fluorogenic substrate Z-Gly-Pro-AMC
Type: biochemical
Conditions: three-parameter fit
How it was run: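 Recombinant mouse FAP at 0.01 μg/100 μL in 50 mM Tris, 1.0 M NaCl, 0.1% BSA (w/v), pH 7.5. Test compound was serially diluted 1:5 (10 pM–10 μM) and preincubated with the enzyme for 30 min at 37 °C. Z-Gly-Pro-AMC was then added (10 μL of a 100 μM solution) for 60 min at 37 °C, and fluorescence was read at Ex 380/Em 460. Activity was scaled to no-inhibitor and no-enzyme wells, and IC50 came from a three-parameter inhibitor-vs-response fit.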

N#C[C@@H]1CC(F)(F)CN1C(=O)CNC(=O)c1ccnc2ccc(OCCCN3CCN(C(=O)CN4CCN(CC(=O)O)CCN(CC(=O)O)CCN(CC(=O)O)CC4)CC3)cc12 [FAPi-4]
IC50: 0.59 nM
